Screens from PubChem BioAssay.
APP transl inh: inhibitors of APP translation via 5'UTR reporter, primary screen, APP 5'UTR luciferase, SH-SY5Y cells | SH-SY5Y APP 5'UTR-luciferase reporter, luminescence | inhibition, % at 2 µM | actives 0.82% (n = 190,000);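 active = inhibition above a set limit, derived from the sample mean plus 3 SD, cut at about 45% in these data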
MT stabilizer: microtubule stabilizers in HeLa cells, primary screen, imaging, high-content imaging; HeLa tubulin immunostaining HCS, 24 h; share of cells brighter than vehicle mean+2SD; % tubulin-high responders, % at 10 µM; actives 0.83% (n = 200,000);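 active = plate Z-score above 3 for both tubulin-high and condensed-nucleus cell shares, with cell loss under 80%, at 10 µM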;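 note: anti alpha tubulin signal scored within the nucleus-defined area of each cell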
bCat nuc transl: modulators of beta-catenin nuclear translocation, primary screen, imaging, HeLa cells, immunofluorescence, high-content | nuclear translocation activity, % at 5 µM | AID 1665, 2009 | actives 0.3% (n = 190,000);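 active = nuclear translocation activity above 50% at 5 µM, with a well cell count of 50 or more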;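 note: per-cell ratio of nuclear to cytoplasmic median beta-catenin stain intensity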
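System: Human HeLa cells, endogenous beta-catenin | Compound dosing: 5 µM primary, 0.02–20 µM confirmation | Timing: 24 h compound exposure at 37°C, 5% CO2 | Measured by: Fluorescence imaging of beta-catenin antibody stain plus DAPI | Read-out basis: % activation of per-cell nuclear versus cytoplasmic median beta-catenin signal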
IEC-6 cytotox: cytotoxicity in IEC-6 intestinal epithelial cells, primary screen, cytotoxicity control for KLF5 inhibitor project, cell-based, luminescence. IEC-6 cytotoxicity, luminescence viability. inhibition, % at 5 µM. actives 0.78% (n = 290,000); in the data active = inhibition above about 22%
BaF3 parental: parental Ba/F3 cell viability inhibition, counter-screen for JAK2V617F inhibitor project, murine pro-B, CellTiter-Glo luminescence; inhibition, % at 5.6 µM; CellTiter-Glo ATP luminescence; actives 1.1% (n = 220,000);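 active = inhibition above a per-campaign cutoff, the mean inhibition of all tested compounds plus 3 SD, cut at about 27% in these data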
Ba/F3 V617F tox: reduced viability of JAK2V617F-dependent Ba/F3 cells, primary screen, JAK2V617F inhibitor project, cell-based, Ba/F3 EpoR-JAK2V617F, luminescence; inhibition, % at 5.6 µM; actives 1.1% (n = 220,000); ATP luminescence;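 active = inhibition above the campaign mean plus 3 SD over all tested compounds, cut at about 24% in these data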;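 note: cytokine-independent growth of Ba/F3 cells driven by EpoR plus mutant JAK2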
A number is an active result; i = inactive; nt = not tested or not shown. This is a sample that favours compounds with a hit; in the whole collection about 2.2% have one here.

SMILES | APP transl inh | MT stabilizer | bCat nuc transl | IEC-6 cytotox | BaF3 parental | Ba/F3 V617F tox
O=C(c1cccc([N+](=O)[O-])c1)N1CCCC(C(=O)N2CCN(c3ccccc3)CC2)C1 (centres undefined) | nt | nt | nt | i | nt | nt
C/C(=N\NC(=O)c1c[nH]c2ccccc12)c1ccccn1 | 47 | i | i | i | i | i
CNc1ccccc1NC(=O)C1CCCN1C(=O)OCc1ccccc1 (centres undefined) | nt | nt | nt | i | nt | nt
O=c1c2[nH]c3ccccc3c2ncn1CCC1=CCCCC1 | i | i | i | i | i | i
Cn1ncc(N=Cc2ccccc2)c1C(=O)Nc1cccc(Cl)c1 | i | 34 | i | i | i | i
Cn1c(=O)c2c(nc(NCCc3ccccc3)n2Cc2ccc(F)cc2)n(C)c1=O | i | i | i | i | i | i
O=C(NCCN1CCCCC1)Nc1ccc(F)cc1F | nt | nt | nt | i | nt | nt
O=C(c1ccc(O)c(Cl)c1)N1CCN(S(=O)(=O)c2ccccc2)CC1 | nt | nt | nt | i | nt | nt
CCOC(=O)CSC1=C(C#N)C(c2ccc3c(c2)OCO3)CC(=O)N1 (centres undefined) | i | 49 | i | i | i | i
Cc1nnc(SCC(=O)NC2CCCCCC2)n1C(C)C | nt | nt | nt | i | nt | nt
CCOC(=O)c1c(C)[nH]c(C(=O)N/N=C/c2cccc(OC)c2)c1C | i | 20 | i | i | i | i
CN=c1scc(-c2ccco2)n1/N=C/c1ccc(O)c(O)c1 | i | i | i | i | 54 | 100
NC1=NC2(CCCCC2)N(c2cccc(Cl)c2)C(N)=N1 | i | i | nt | i | 70 | 68
COc1ccc2[nH]c(C(=O)N3CCC(CO)(Cc4cccc(C(F)(F)F)c4)CC3)c(C)c2c1 | nt | nt | nt | i | nt | nt
CC(C)c1nnc(NC(=O)CCC(=O)NC2CC2)s1 | nt | nt | nt | i | nt | nt
CCc1ccc(-c2cc(C)no2)cc1S(=O)(=O)N1CCN(c2ccccn2)CC1 | nt | nt | nt | i | nt | nt
CCCN1CCN(c2ncnc3c2nnn3Cc2ccccc2)CC1 | i | 58 | 72 | i | i | i
CCN(CC)S(=O)(=O)c1cc(NC(=O)C(=O)c2c(-c3ccccc3)cc3ccccn23)ccc1C | 93 | i | i | i | i | i
C/C(=N\Nc1ncc(Cl)cc1Cl)c1ccccn1 | 70 | i | i | i | i | i
CCOC(=O)CSc1nc(=O)n2cccc(C)c2n1 | 45 | i | i | i | i | i
Nc1cccc(CCc2nc3cc4ccccc4cc3[nH]2)c1 | i | i | 81 | 49 | 51 | 88
N=c1ccn(Cc2ccc(Cl)cc2)cc1 | i | i | i | i | 68 | 92
O=C(Nc1ccc(OC(F)(F)F)cc1)c1cnccn1 | nt | nt | nt | i | nt | nt
CCN1/C(=C/C(C)=C/c2sc3ccccc3[n+]2CC)Sc2ccccc21 | 67 | i | i | i | 75 | 100
COCCN(Cc1cc2cc(C)cc(C)c2nc1Cl)C(=O)Nc1ccccc1 | i | 34 | i | i | i | i
SMILES | APP transl inh | MT stabilizer | bCat nuc transl | IEC-6 cytotox | BaF3 parental | Ba/F3 V617F tox
COc1ccccc1OCC(=O)Nc1cccc(N(C)S(C)(=O)=O)c1 | 55.5 | i | i | i | i | i
CC(=O)Nc1ccc(CN2CCc3c([nH]c4ccccc34)C2c2ccccn2)cc1 (centres undefined) | i | 9.9 | i | i | i | i
O=C(Cc1ccc(Cl)cc1)Nc1ccc2oc(=O)ccc2c1 | nt | nt | i | i | i | i
O=C1NC2(CCCCCC2)C(=O)N1Cc1ccccc1Br | nt | nt | nt | i | nt | nt
N#CC1(NC(=O)COC(=O)C23CC4CC(CC(O)(C4)C2)C3)CCCCC1 | nt | nt | nt | i | nt | nt
CC(C)c1nc(SCC(=O)Nc2ccc3c(c2)OCCO3)c2c(=O)n(C)c(=O)n(C)c2n1 | i | 22 | i | i | i | i
CCCN1CCN(C(=O)C2CCN(S(=O)(=O)c3ccc4c(c3)NC(=O)C(C)S4)CC2)CC1 (centres undefined) | nt | nt | nt | i | nt | nt
Cc1ccccc1N1C(=O)CC2(CCCC2)CC1=O | i | i | i | i | 45 | i
COc1ccccc1C(C)NC(=O)c1cc(=O)[nH]c2ccccc12 (centres undefined) | nt | nt | nt | i | nt | nt
COc1ccc(C)cc1N(C(=O)c1ccco1)C(C(=O)NC1CCCC1)c1ccc(N2CCOCC2)cc1 (centres undefined) | nt | nt | nt | i | nt | nt
